DDE Tn6 FP inh: disrupts Tn6 cyclic peptide binding to fibrin D-Dimer-E complex | P02675 | Fibrin DD(E) TRITC-Tn6 fluorescence polarization displacement | inhibition, % at 8.3 µM | 370,000 tested, 0.21% active | AID 720509;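 active means inhibition above a per-campaign cutoff: mean of compounds within control limits plus 3 SD, cut at about 15% in these data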;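 further: 0% = median of all compound wells on the plate and 100% = blocking peptide control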
Target sequence (P02675 whole entry, looked up): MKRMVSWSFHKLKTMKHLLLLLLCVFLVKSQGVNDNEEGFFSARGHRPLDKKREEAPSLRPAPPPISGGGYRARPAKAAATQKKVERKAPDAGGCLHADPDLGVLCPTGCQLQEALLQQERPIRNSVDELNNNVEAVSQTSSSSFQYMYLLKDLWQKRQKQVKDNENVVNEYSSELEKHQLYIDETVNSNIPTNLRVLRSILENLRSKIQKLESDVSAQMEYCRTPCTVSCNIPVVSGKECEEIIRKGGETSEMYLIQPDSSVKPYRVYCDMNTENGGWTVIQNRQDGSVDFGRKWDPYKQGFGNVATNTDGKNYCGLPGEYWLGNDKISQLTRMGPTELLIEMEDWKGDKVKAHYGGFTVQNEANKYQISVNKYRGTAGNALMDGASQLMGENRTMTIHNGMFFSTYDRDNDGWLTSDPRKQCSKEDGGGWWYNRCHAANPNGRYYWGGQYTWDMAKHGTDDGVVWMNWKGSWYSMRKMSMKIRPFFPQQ
CAL PDZ FP-1: CAL PDZ (human) peptide binding inhibition; Q9HD26; purified CAL PDZ, TMR-peptide fluorescence polarization, 1 h; inhibition, % at 24.9 µM; 300,000 tested, 0.92% active; AID 602252;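 active means mean inhibition of at least 30% with at least half of replicates also reaching 30%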;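 further: 0% = DMSO neutral control and 100% = excess unlabeled competitor peptide PRC23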
GRK2 aptamer HTS: inhibitors of human GRK2 displacing RNA aptamer | bead flow cytometry, FAM-aptamer displacement from GRK2 | inhibition of aptamer binding, % at 10 µM | 330,000 tested, 0.59% active | AID 488847;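 active means inhibition of aptamer binding above 40%, roughly 3 SD of noise, on plates passing a quality check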;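 further: median bead fluorescence of bound FAM aptamer so fluorescent compounds give negative values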
CAL PDZ FP-2: inhibitors of human CAL PDZ peptide binding; inhibition, % at 20 µM; 330,000 tested, 0.02% active; purified CAL PDZ, TMR-peptide fluorescence polarization, 1 h;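 active means highest replicate inhibition of at least 40%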;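 further: plate controls were DMSO neutral control wells for no effect and unlabeled competitor peptide control wells for full effect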
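System: purified tagged CAL PDZ domain construct (CerCALP). Schedule: 1 h incubation at room temperature before polarization reading. Medium: 25 mM sodium phosphate pH 7.4, 150 mM NaCl, TCEP, IgG, Thesit. Read-out: percent inhibition from loss of millipolarization. Measured by: FP readout, S and P plane fluorescence. Probe or stimulus: fluorescent TMR peptide probe.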
ARNT TACC3 PPI: disruptors of human ARNT/TACC3 interaction; Q9Y6A5; AlphaScreen His-ARNT PAS-B/GST-TACC3 binding, luminescence; TACC3 fragment carries E629A point mutation; inhibition, % at 9.99 µM; 390,000 tested, 0.66% active; AID 623870;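 active means mean inhibition of replicates at least 50% and at least half of replicates each reaching 50%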;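 further: 0% = complete ARNT plus TACC3 wells and 100% = ARNT alone without TACC3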
Tn7 DDE FP: disrupts Tn7 cyclic peptide binding to fibrin D-Dimer-E complex; P02675; FP displacement of FITC-Tn7 peptide from fibrin DD(E); 0% = median of compound wells per plate; inhibition, % at 8.3 µM; 370,000 tested, 0.13% active; AID 720508;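 active means inhibition above the mean of compounds falling within the control limits plus 3 SD of them, cut at about 14% in these data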;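 further: 0% = plate median of compound wells and 100% = 10 µM Aha-Tn7 peptide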
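Also added: labelled Tn7 tracer, 0.1 µM; Assay system: human fibrin DD(E) protein; Amount: 2 µM fibrin DD(E); Schedule: 10 min compound pre-incubation, 3 h probe incubation at room temperature; Repeats: one replicate per compound; Read-out basis: percent inhibition; Measured by: fluorescence polarization of the labelled Tn7 tracer.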
GRK2 CP1: human GRK2 inhibition confirmation, cherry pick 1. shares compounds with GRK2 aptamer HTS. bead-bound GRK2, FAM-aptamer displacement, flow cytometry. aptamer displacement, % at 10 µM. 2,000 tested, 4% active. AID 504451;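 active means aptamer displacement above 40%, near three times the noise of non-fluorescent compounds, on plates passing quality checks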;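 further: negative values mostly reflect intrinsic compound fluorescence rather than true enhancement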
Aptamer quench 1: counter-screen for GRK2 aptamer inhibitors: fluorescent aptamer quenchers | shares compounds with GRK2 aptamer HTS | Fluorescent RNA aptamer beads, quenching, flow cytometry; stronger effect = higher value | fluorescence change (kMESF span), kMESF (no concentration beside the values) | 110 tested, under 10 active;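 active means compounds whose bead fluorescence drops by more than 37 kMESF across the dose range, marking them as dye quenchers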
Aptamer quench SP: aptamer fluorescence quenching in GRK2 counter-screen; shares compounds with GRK2 aptamer HTS; Carboxyfluorescein RNA aptamer on beads, flow cytometry quenching; stronger effect = lower value; fluorescence response (% of DMSO), % at 10 µM; 2,000 tested, under 10 active; AID 504580;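 active means compounds that quench the bead-bound fluorescent RNA probe, cutting fluorescence to under half of the solvent control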;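 further: counterscreen run without GRK2 so only probe quenching by compound is measured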
GRK2 confirm 2: human GRK2 inhibition confirmation, cherry pick 2 | shares compounds with GRK2 aptamer HTS | bead-bound GRK2, FAM-aptamer displacement, flow cytometry | inhibition of aptamer binding, % at 10 µM | 360 tested, under 10 active | AID 504782;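 active means inhibition of aptamer binding above 40%, about triple the noise seen with nonglowing compounds, on plates passing quality control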;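 further: negative values mostly come from compounds that fluoresce themselves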
FAM quench SP: quenches fluorescent RNA aptamer, GRK2 hit artifact | 360 tested, under 10 active | shares compounds with GRK2 aptamer HTS | AID 588494 | carboxyfluorescein RNA aptamer beads, flow cytometry quenching; stronger effect = lower value | fluorescence response vs DMSO, % at 10 µM;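 active means response vs DMSO under 50%, meaning signal dropped by over half, treated as fluorescence quencher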;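 further: labelled aptamer on streptavidin beads without GRK2 as a quench counter-screen; 100% = bead fluorescence of DMSO wells and lower means quenching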
FAM quench DR: aptamer fluorescence quenching in GRK2 powder counter-screen. shares compounds with GRK2 aptamer HTS. AID 588496. 35 tested, under 10 active. fluorescence ratio to DMSO, % at 11.1 µM. Bead-bound FAM RNA aptamer fluorescence quenching, flow cytometry; stronger effect = lower value;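 active means compounds that dim the fluorescent label, raw bead signal shifting by over 33 units between lowest and highest dose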
ARNT Alpha ctr-1: interferes with AlphaScreen signal, flagging false ARNT-TACC3 hits | His-ARNT PASB-GST AlphaScreen artifact counter-screen, luminescence | 1,200 tested, 50% active | AC50, µM (titrated, usually from 68 µM), inactives show at the top dose activity change, negative = signal decrease | shares compounds with ARNT TACC3 PPI;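 active means every separate test run was called active for a drop in luminescence, with AC50 within twice the top valid dose, actives reach about 71 µM in these data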
ARNT Alpha ctr-2: produces AlphaScreen artifacts in ARNT-TACC3 counter-screen; shares compounds with ARNT TACC3 PPI; Dual-tagged His-ARNT PASB-GST AlphaScreen artifact counter-screen; AC50, µM; 45 tested, 70% active; AID 720564;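 active means luminescence drop, with half-maximal potency fitted within twice the sample's top valid dose, cut at about 70 µM in these data; inactive means the rest, including signal moving the wrong way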
DDE Tn7 confirm: confirmation of inhibitors of Tn7 binding to human fibrin DD(E); FP displacement of TRITC-Tn7 peptide from DD(E); 0% set at plate's compound-well median; shares compounds with Tn7 DDE FP; inhibition, % at 8.3 µM; AID 720628; 460 tested, 5% active;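 active means inhibition above the campaign cutoff, the mean of compounds within control limits plus 3 SD, cut at about 14% in these data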;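 further: 100% = median FP of high control wells holding Aha-Tn7 inhibitor peptide; displacers lower polarization since freed probe rises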
DDE Tn7 FP ctr: counter-screen for inhibitors of Tn7 peptide binding to fibrin DD(E); shares compounds with Tn7 DDE FP; TRITC-Tn7 probe displacement, fluorescence polarization; inhibition, % at 8.3 µM; 460 tested, 3% active;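 active means inhibition above the cutoff, the mean of compounds lying between the control bounds plus 3 SD of those compounds, cut at about 17% in these data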;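 further: 0% = median of compound sample wells and 100% = excess unlabeled Aha-Tn7 peptide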
Tn6 DDE ctr: DD(E)-Tn6 binding inhibition, counter-screen; shares compounds with DDE Tn6 FP inh; Fibrin DD(E), TRITC-Tn6 fluorescence polarization displacement; 0% = median of compound wells, not DMSO; inhibition, % at 8.3 µM; 680 tested, 2% active; AID 720621;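 active means inhibition above the mean of test compounds lying between the control limits plus 3 SD of those, cut at about 14% in these data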;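 further: 0% = median of compound wells and 100% = wells with Aha-Tn7 blocking peptide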
DDE Tn6 confirm: DD(E)-Tn6 binding inhibition, FP confirmation. shares compounds with DDE Tn6 FP inh. FP displacement of TRITC-Tn6 peptide from DD(E); 0% = per-plate median of test wells. inhibition, % at 8.3 µM. 680 tested, 10% active. AID 720631;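 active means inhibition above the mean of compounds lying within the control limits plus 3 SD, cut at about 16% in these data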;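 further: 100% = high control wells holding a competing inhibitor peptide at 10 µM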
Starred values were filed as active, the others as inactive; x = no result shown; + = active, no number; [ ] = remark or other dose. Sampled rows, rich in hits. Any-hit rate of the full collection: about 1.8%.

SMILES | DDE Tn6 FP inh | CAL PDZ FP-1 | GRK2 aptamer HTS | CAL PDZ FP-2 | ARNT TACC3 PPI | Tn7 DDE FP | GRK2 CP1 | Aptamer quench SP | others
Cc1ccc2cc(C3C(C#N)=C(N)Oc4c3ccc3cccnc43)c(=O)[nH]c2c1 (stereo not drawn) | x | x | 97* | -2 | 52* | x | -3 | 110 | ARNT Alpha ctr-1=52µM*
O=C(O)c1ccccc1-c1c2cc(I)c(=O)c(I)c-2oc2c(I)c(O)c(I)cc12 | + | -82 | 61* | 10 | -2 | -98 | 80* | 96 | Aptamer quench 1=8.8;Tn6 DDE ctr=-156;DDE Tn6 confirm=93*
Cc1ccccc1S(=O)(=O)N1C[C@H](O)COC[C@@H]2O[C@@H](CC(=O)N3CCN(C)CC3)CC[C@H]21 | x | x | x | x | 4 | x | x | x
CCN(C(=O)C(C)N1C(=O)/C(=C/c2ccco2)SC1=S)C1CCS(=O)(=O)C1 (stereo not drawn) | 9 | -2 | 42* | -2 | 16 | 14* | 1 | 102 | DDE Tn7 confirm=0;DDE Tn7 FP ctr=-4
CO[C@H]1CN(C)C(=O)c2ccc(NS(=O)(=O)c3cn(C)cn3)cc2OC[C@@H](C)N(Cc2cccc(F)c2)C[C@H]1C | x | x | x | x | 0 | x | x | x
Cc1noc(C)c1C(=O)N(C)C[C@H]1OCc2ccccc2-c2c(n(C)c3ccccc23)C(=O)N([C@H](C)CO)C[C@H]1C | x | x | x | x | 4 | x | x | x
O=C(c1ccc(F)cc1)N1CCOCC1 | 5 | -3 | 50* | -3 | -3 | -1 | 0 | 101
Cc1cc2cc(CNC(=O)Nc3cccc(Cl)c3)ccc2n1C | 70* | x | 44* | -1 | 12 | 3 | -11 | 99 | Tn6 DDE ctr=6;DDE Tn6 confirm=18*
O=C(C[C@H]1C[C@H]2c3cc(NC(=O)C4CCC4)ccc3O[C@H]2[C@@H](CO)O1)NCCc1ccccc1 | x | x | x | x | -4 | x | x | x
O=C(Nc1ccc(NC(=O)c2cccc([N+](=O)[O-])c2)cc1)c1cccc([N+](=O)[O-])c1 | -1 | 6 | 0 | 0 | -4 | 9 | x | x
Cc1c(C)c2c(OCC(=O)N3CCC(O)CC3)cc3c(c2oc1=O)CCC(C)(C)O3 | 10 | -5 | 0 | -3 | 1 | 0 | x | x
CC1Sc2ccc(S(=O)(=O)CCC(=O)Nc3cc(F)ccc3F)cc2NC1=O (stereo not drawn) | 10 | -4 | 0 | -3 | 0 | 7 | x | x | GRK2 confirm 2=-2;FAM quench SP=102
O=C(Nc1nnc(-c2ccncc2)o1)c1ccccc1 | -3 | -1 | 2 | -1 | 52* | -4 | x | x | ARNT Alpha ctr-1=-15%
COc1ccc(CN(C)C[C@H]2Oc3ccc(NC(=O)Cn4cnnn4)cc3C(=O)N([C@H](C)CO)C[C@@H]2C)cc1 | x | x | x | x | 24 | x | x | x
CO[C@H]1CN(C)C(=O)c2ccc(NC(=O)c3cc(C)on3)cc2OC[C@@H](C)N(CC2CC2)C[C@H]1C | x | x | x | x | -3 | x | x | x
O=C(O)C1CCCCC1C(=O)NCCCn1ccnc1 (stereo not drawn) | x | x | 1 | 0 | 67* | x | x | x | ARNT Alpha ctr-1=-6%
Cc1cc2ccccc2n1CCNC(=O)c1ccc(S(=O)(=O)N2CCCCC2)cc1 | 62* | -1 | 83* | 0 | -3 | 0 | 84* | 72 | Aptamer quench 1=7.5;Tn6 DDE ctr=-4;DDE Tn6 confirm=31*
N#C[C@@H]1[C@@H](c2ccc(C#CC3(O)CCCC3)cc2)[C@@H](CO)N1C(=O)C1CCCCC1 | x | x | x | x | -7 | x | x | x
C[C@@H]1CN([C@@H](C)CO)C(=O)c2cccc(NC(=O)CCCCCC(=O)Nc3ccccc3N)c2O[C@@H]1CN(C)Cc1ccc(C(F)(F)F)cc1 | x | x | x | x | 14 | x | x | x
O=C(O)CCNc1cc(N2CCN(C(=O)c3ccco3)CC2)c2noc3c2c1C(=O)c1ccccc1-3 | 46* | -18 | 83* | -3 | 53* | -4 | -1 | 94 | ARNT Alpha ctr-1=19µM*
COC(C/C=C\[C@@H](O)COCc1ccccc1)OC | 2 | -1 | x | -1 | -16 | -4 | x | x
CCOc1ccc2c(c1)c(N=NC(=N)N)c(O)n2C | 1 | -3 | 0 | 0 | 36* | -2 | x | x | ARNT Alpha ctr-1=-25%
CCCCNC(=O)c1cc(-c2ccccc2)on1 | x | x | x | x | x | x | x | x | ARNT Alpha ctr-1=5%[38 µM]
O=C1/C(=C\c2ccc(-c3ccccc3Cl)o2)SC(=S)N1CC1CCCO1 (stereo not drawn) | 7 | -4 | 51* | -2 | x | 2 | 36 | 108
